Results as given in ChEMBL document CHEMBL1153864, “Phase transfer catalyzed synthesis of bis-quinolines: antileishmanial activity in experimental visceral leishmaniasis and in vitro antibacterial evaluation” (Eur J Med Chem, 2009).
Calls of active or inactive are those of the source.

How the values were obtained:
[1] = tested on: Leishmania donovani; assay: Antileishmanial activity against Leishmania donovani MHOM/IN/1983/AG83 promastigotes infected BALB/c mouse assessed as reduction in spleen parasite burden at 5.5 mg/kg, ip administered two times per week for 4 weeks relative to control; format: functional; design: scale not given: the % may be the effect or the level left; conditions: route intraperitoneal
Outline: (§1)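 BALB/c mice (4-6 weeks) were infected iv with 2 × 10^7 freshly transformed promastigotes. One month later, groups were dosed ip in 0.2% Tween 80 in PBS (0.02 M), twice weekly for one month (8 doses); controls got vehicle only. Mice were killed one month post-treatment and spleen and liver were weighed. Parasite load came from Giemsa impression smears as organ weight (mg) × amastigotes per cell nucleus × 2 × 10^5. Values are mean ± S.E. of 5 mice; unpaired t-test.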

[2] = tested on: Leishmania donovani; assay: Antileishmanial activity against Leishmania donovani MHOM/IN/1983/AG83 promastigotes infected BALB/c mouse assessed as reduction in liver parasite burden at 12.5 mg/kg, ip administered two times per week for 4 weeks relative to control; format: functional; design: scale not given: the % may be the effect or the level left; conditions: route intraperitoneal; outline: as §1
[3] = tested on: Leishmania donovani; assay: Antileishmanial activity against Leishmania donovani MHOM/IN/1983/AG83 promastigotes infected BALB/c mouse assessed as reduction in liver parasite burden at 5.5 mg/kg, ip administered two times per week for 4 weeks relative to control; format: functional; design: scale not given: the % may be the effect or the level left; conditions: route intraperitoneal; outline: as §1
[4] = tested on: Mus musculus; assay: Toxicity in BALB/c mouse assessed as effect on blood urea levels at 5.5 mg/kg, ip administered two times per week for 4 weeks; format: organism-based; design: dose 5.5 mg/kg, route intraperitoneal; conditions: in vivo, 672 h
Outline: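 Normal BALB/c mice were dosed ip twice per week for 4 weeks. Blood was collected one month after treatment, and serum SGPT and SGOT (IU/l) and blood urea (mg/dl) were measured with commercial kits and compared with untreated normal mice.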

[5] = tested on: Staphylococcus aureus; assay: Antibacterial activity against Staphylococcus aureus ML6 at 10 ug/ml after 24 hrs by agar dilution method; format: functional; conditions: ML6, 24 h
Outline: (§2)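 Agar dilution MIC. Compound dissolved in sterile 0.2% DMSO, diluted in distilled water and mixed into molten nutrient agar (pH 7.2–7.4) at 5, 10, 25, 50; plate with 0.2% DMSO as control. Gram-positives grown 18 h in nutrient broth, Gram-negatives in peptone water. Stationary-phase suspension set to 0.5 McFarland, diluted 1:100, spot-inoculated at about 10^5 CFU per loopful. Plates held 24 h at 37 °C (up to 72 h if needed). MIC is the lowest level with no growth.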

[6] = tested on: Staphylococcus aureus; assay: Antibacterial activity against Staphylococcus aureus ML6 at 50 ug/ml after 24 hrs by agar dilution method; format: functional; conditions: ML6, 24 h; outline: as §2
[7] = tested on: Bacillus licheniformis; assay: Antibacterial activity against […] Bacillus licheniformis NCTC 10341 after 24 hrs by agar dilution method; format: functional; conditions: NCTC 10341, 24 h; outline: as §2
[8] = tested on: Salmonella typhimurium; assay: Antibacterial activity against Salmonella Typhimurium NCTC 74 at 10 ug/ml after 24 hrs by agar dilution method; format: functional, organism-based; conditions: Salmonella enterica subsp. enterica serovar Typhimurium; outline: as §2
[9] = tested on: Salmonella typhimurium; assay: Antibacterial activity against Salmonella Typhimurium NCTC 74 at 25 ug/ml after 24 hrs by agar dilution method; format: functional, organism-based; conditions: Salmonella enterica subsp. enterica serovar Typhimurium; outline: as §2
[10] = tested on: Salmonella typhimurium; assay: Antibacterial activity against Salmonella Typhimurium NCTC 74 after 24 hrs by agar dilution method; format: functional, Salmonella enterica subsp. enterica serovar Typhimurium; conditions: Salmonella enterica, NCTC 74, 24 h; outline: as §2
[11] = tested on: Shigella dysenteriae; assay: Antibacterial activity against Shigella dysenteriae 6 NCTC 100/54 after 24 hrs by agar dilution method; format: functional; conditions: 6 NCTC 100/54, 24 h
[12] = tested on: Escherichia coli; assay: Antibacterial activity against Escherichia coli K-12 Row at 5 ug/ml after 24 hrs by agar dilution method; format: functional, organism-based; outline: as §2
[13] = tested on: Escherichia coli; assay: Antibacterial activity against Escherichia coli K-12 Row at 10 ug/ml after 24 hrs by agar dilution method; format: functional, organism-based; outline: as §2
[14] = tested on: Escherichia coli; assay: Antibacterial activity against Escherichia coli K-12 Row at 50 ug/ml after 24 hrs by agar dilution method; format: functional; outline: as §2
[15] = tested on: Escherichia coli; assay: Antibacterial activity against Escherichia coli ATCC 25938 at 25 ug/ml after 24 hrs by agar dilution method; format: functional, organism-based; outline: as §2
[16] = tested on: Escherichia coli; assay: Antibacterial activity against Escherichia coli ATCC 25938 at 50 ug/ml after 24 hrs by agar dilution method; format: functional; conditions: ATCC 25938, 24 h; outline: as §2
[17] = tested on: Escherichia coli; assay: Antibacterial activity against Escherichia coli ATCC 25938 after 24 hrs by agar dilution method; format: functional; conditions: ATCC 25938, 24 h; outline: as §2
[18] = tested on: Vibrio cholerae; assay: Antibacterial activity against Vibrio cholerae 569B at 5 ug/ml after 24 hrs by agar dilution method; format: functional, organism-based
[19] = tested on: Vibrio cholerae; assay: Antibacterial activity against Vibrio cholerae 569B at 50 ug/ml after 24 hrs by agar dilution method; format: functional
[20] = tested on: Proteus mirabilis; assay: Antibacterial activity against Proteus mirabilis 7 at 5 ug/ml after 24 hrs by agar dilution method; format: functional, organism-based; outline: as §2
[21] = tested on: Proteus mirabilis; assay: Antibacterial activity against Proteus mirabilis 7 at 25 ug/ml after 24 hrs by agar dilution method; format: functional, organism-based; outline: as §2
[22] = tested on: Staphylococcus aureus; assay: Antibacterial activity against Staphylococcus aureus ML145 at 50 ug/ml after 24 hrs by agar dilution method; format: functional; conditions: ML145, 24 h; outline: as §2
[23] = tested on: Bacillus licheniformis; assay: Antibacterial activity against […] Bacillus licheniformis NCTC 10341 at 10 ug/ml after 24 hrs by agar dilution method; format: functional, organism-based; outline: as §2
[24] = tested on: Pseudomonas aeruginosa; assay: Antibacterial activity against Pseudomonas aeruginosa ATCC 27853 at 5 ug/ml after 24 hrs by agar dilution method; format: functional, organism-based; outline: as §2
[25] = tested on: Pseudomonas aeruginosa; assay: Antibacterial activity against Pseudomonas aeruginosa ATCC 27853 at 10 ug/ml after 24 hrs by agar dilution method; format: functional, organism-based; outline: as §2
[26] = tested on: Pseudomonas aeruginosa; assay: Antibacterial activity against Pseudomonas aeruginosa ATCC 27853 at 25 ug/ml after 24 hrs by agar dilution method; format: functional; conditions: ATCC 27853, 24 h; outline: as §2
[27] = tested on: Pseudomonas aeruginosa; assay: Antibacterial activity against Pseudomonas aeruginosa ATCC 27853 at 50 ug/ml after 24 hrs by agar dilution method; format: functional; conditions: ATCC 27853, 24 h; outline: as §2
[28] = tested on: Shigella dysenteriae; assay: Antibacterial activity against Shigella dysenteriae 7 NCTC 519/66 at 5 ug/ml after 24 hrs by agar dilution method; format: functional, organism-based
[29] = tested on: Leishmania donovani; assay: Antileishmanial activity against Leishmania donovani MHOM/IN/1983/AG83 promastigotes assessed as induction of kinetoplast enlargement at 2 ug/ml after 2 hrs by transmission electron microscopy; format: functional, organism-based
Outline: (§3)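 Log-phase promastigotes, grown at 22 °C in M199 with 10% FBS, were exposed for 2 h to the compound; controls received 0.1% DMSO alone. Cells were then sectioned, stained on copper grids with uranyl acetate and lead acetate for 10-15 min each, and examined by TEM for ultrastructural changes.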

[30] = tested on: Leishmania donovani; assay: Antileishmanial activity against Leishmania donovani MHOM/IN/1983/AG83 promastigotes assessed as induction of vacuolization at 2 ug/ml after 2 hrs by transmission electron microscopy; format: functional, organism-based; outline: as §3
[31] = Down regulation of TNFalpha release Leishmania donovani MHOM/IN/1983/AG83 infected interferon gamma-stimulated golden Syrian hamster peritoneal macrophages; format: functional, cell-based; conditions: Mesocricetus auratus; Macrophage
[32] = tested on: Leishmania donovani; assay: Antileishmanial activity against Leishmania donovani MHOM/IN/1983/AG83 promastigotes after 4 hrs by MTT assay; format: functional, organism-based; conditions: MHOM/IN/1983/AG83, 4 h
Outline: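 AG83 promastigotes kept at 22 °C in M199 + 10% FBS. Log-phase cells (2×10^6/ml) exposed 2 h at 22 °C to 1, 3, 5, 7, 10, 15 compound; DMSO at 0.1% final. Cells washed with PBS, incubated 4 h at 22 °C with MTT (2 mg/ml). Formazan dissolved in DMSO and read at 570 nm; % lysis computed, IC50 by linear regression.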

Clc1ccc(OCOc2ccc(Cl)c3cccnc23)c2ncccc12
inactive: Activity [8] | Activity [9] | Activity [12] | Activity [13] | Activity [15] | Activity [18] | Activity [20] | Activity [21] | Activity [23] | Activity [24] | Activity [25] | Activity [28]
75%: Activity [1]
active: Activity [29] | Activity [30] | Activity [31]
2 µg/mL: IC50 [32]
100%: inhibition at 10 µg/mL [5] | inhibition at 50 µg/mL [6] | inhibition at 50 µg/mL [14] | inhibition at 50 µg/mL [16] | inhibition at 50 µg/mL [19] | inhibition at 50 µg/mL [22] | inhibition at 25 µg/mL [26] | inhibition at 50 µg/mL [27]
Non-toxic: Activity [4]
50 µg/mL: MIC [7] | MIC [10] | MIC [11] | MIC [17]
98.49%: Activity [2]
78%: Activity [3]
